By Kd is commonly meant a measure of binding affinity in units of concentration. Low readings indicate tighter binding, high ones weaker binding.

Data on four molecules can be found in paper PMC2995081 (Nucleic Acids Research, 2010).

The target of test [1] is GST-Mdm2 RING domain (Homo sapiens, UniProt Q00987). The experiment in a line: ATP binding competition assay. The settings on record: for binding to Mdm2 (displacement of bound γ-32P ATP): Mdm2(400–484), Nebularine: concentration range up to 1 mM.
The target in a further test is GST-Mdm2(400–491) (Homo sapiens, UniProt Q00987). The experiment in a line: Isothermal titration calorimetry. The test is classed as binding. To be noted: 2 mM ATP titrated into 100 nM GST-Mdm2(400–491), single-site isotherm. In short, it runs like this:
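GST-Mdm2(400–491) was expressed in E. coli BL21 (16 h induction at 25°C) and purified on glutathione-Sepharose. In assay buffer (100 mM Tris-HCl pH 7.0, 100 mM NaCl, 10 mM MgCl2, 2 mM DTT), 2 mM ATP or GTP was injected into 100 nM protein over twenty injections. Buffer-alone heat of dilution was subtracted, and data were fitted to a single-site isotherm. Four independent measurements were made.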
Background: In ITC the heat of successive injections is recorded.

Test [2] deals with GST-Mdm2 RING domain. Description: ATP binding competition assay. To be noted: Mdm2(410–491) with eight lysines mutated to alanine (8 KA, Mdm2-NoLS). More on the design: species or system human.

Sequence of GST-Mdm2(400–491) (Q00987 400-491): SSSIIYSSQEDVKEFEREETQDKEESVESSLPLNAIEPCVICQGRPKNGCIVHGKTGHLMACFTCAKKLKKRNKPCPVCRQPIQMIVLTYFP

Take `Nc1ncnc2c1ncn2[C@H]1C[C@H](O)[C@@H](CO)O1` [2′ deooxyadenosine, 2′deoxyadenosine]: the “binding to Mdm2 (displacement of bound γ-32P ATP)” value at GST-Mdm2 RING domain [1] is “completely abrogated the binding”.

Consider `Nc1ncnc2c1ncn2[C@@H]1O[C@H](COP(=O)(O)OP(=O)(O)OP(=O)(O)O)[C@@H](O)[C@H]1O` [ATP, adenosine triphosphate], for which the Kd at GST-Mdm2(400–491) is 4 µM; at GST-Mdm2 RING domain [2], “low micromolar range”. Also, the “dissociation constant (Kd)” value on GST-Mdm2 RING domain [1] (GST-Mdm2(400–491), competition of γ-32P ATP) is reported as “low micromolar range”.

`Nc1nc(F)nc2c1ncn2[C@@H]1O[C@H](CO)[C@@H](O)[C@@H]1O` [F-Ara-A, Fludarabine]: the “binding to Mdm2 (displacement of bound γ-32P ATP)” value at GST-Mdm2 RING domain [1] is listed as “did not bind”.

As to `OC[C@H]1O[C@@H](n2cnc3cncnc32)[C@H](O)[C@@H]1O` [Nebularine], at GST-Mdm2 RING domain [1], the “binding to Mdm2 (displacement of bound γ-32P ATP)” value is on record as “no binding”.
